Measurements from PMC10650344 (RSC Medicinal Chemistry, 2023).
Values after ≈ are worked out from the molar mass of the structure shown.

Columns and labels:
[1] = system: differentiated SHSY-5Y cells; test: Genotoxicity analysis by Hoechst 33258 fluorescent nuclear staining; format: cell-based, human; settings: for genotoxic properties on the differentiated SHSY-5Y cells: 100 μg mL^−1; for Mean NA/1000 cells ± SD: 100 μg mL^−1, 24 h, nuclear abnormalities
Summary of the method: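 SH-SY5Y differentiated with 10 μM retinoic acid for 8 days (medium refreshed every 2 days), then 25 nM BDNF for 5 days. Test compound applied for 24 h. Cells washed in PBS, fixed in 4% paraformaldehyde at 4 °C for 30 min, then stained with Hoechst 33258 (1 mM) for 5 min at room temperature. Micronuclei, lobbed and notched nuclei scored by fluorescence microscopy in 1000 cells per treatment, in triplicate.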

[2] = log P by shake-flask method; format: physicochemical; settings: n-octanol/phosphate buffer solution (PBS), pH 7.4
Summary of the method: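 Shake-flask partition. About 5 mg of test compound dissolved in 1 mL n-octanol and mixed with an equal volume of PBS, pH 7.4. Mixture inverted 200 times over 5 min, then left 30 min to separate. Each phase assayed by HPLC (C18, 250 × 4.6 mm, isocratic H₂O/ACN + 0.1% TFA, 1 mL min⁻¹). log P taken from the concentration ratio of unionized compound between the phases.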

[3] = system: differentiated SHSY-5Y cells; test: MTT cell viability; format: cell-based, human; settings: 12.5–100 μg mL^−1, 24 h
Summary of the method: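 Neuron-like cultures made by differentiating SH-SY5Y with 10 μM retinoic acid for 8 days, then 25 nM BDNF for 5 days. Cells incubated 24 h with test compound at 12.5–100 μg mL⁻¹. Controls: untreated cells, and cells given 1.0% Triton X-100. MTT (5 mg mL⁻¹ solution) added for 3 h at 37 °C, formazan dissolved in DMSO, absorbance read at 570 nm. Three independent experiments, mean ± SD.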

[4] = Experimental water solubility by HPLC; format: physicochemical
[5] = system: differentiated SHSY-5Y cell cultures; format: cell-based, human; settings: compound 50 μg mL^−1, Aβ1–42 20 μM, 24 h
Summary of the method: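 AD model: SH-SY5Y cells differentiated with retinoic acid then BDNF, then exposed to 20 μM Aβ1–42 (fibrillised 24 h in medium). 10⁵ cells seeded; Aβ1–42 with or without test compound (25 or 50 μg mL⁻¹) for 24 h. Cells trypsinised 3 min at 37 °C, spun 500 × g 5 min, stained in binding buffer with Annexin V-FITC and propidium iodide 5 min at room temperature, then analysed by flow cytometry.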

Aβ1–42 aggregation = format: cell-based, human; settings: Congo red staining, experimental AD model
Summary of the method: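 Differentiated SH-SY5Y cells (retinoic acid, then BDNF) given 20 μM pre-fibrillised Aβ1–42 with test compound. Cells then fixed with 4% paraformaldehyde in PBS at 4 °C for 30 min and PBS-washed. Congo red (1 μM) added for 1 h in the dark, followed by three PBS washes. Bound dye extracted with DMSO, with absorbance read at 497 nm.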

| SMILES | genotoxic properties on the differentiated SHSY-5Y cells [1] | Mean NA/1000 cells ± SD [1] [NA/1000 cells] | logP [2] | cytotoxic effect on the differentiated SHSY-5Y cells (MTT cell viability) [3] | solubility [4] [µg/mL] | reduction of the apoptotic cell death ratio [5] [%] | preventive activity against Aβ1–42 aggregation (Aβ1–42 aggregation) |
| --- | --- | --- | --- | --- | --- | --- | --- |
| Brc1ccc(-c2csc(/C=C/c3ccccc3)n2)cc1 [6e, (E)-4-(4-Bromophenyl)-2-styrylthiazole] | did not enhance the genotoxic properties | 0.017 | 4.87 | no cytotoxic effect | 0.0175 (≈ 0.0511 µM) | – | – |
| COc1ccc(/C=C/c2nc(-c3ccc(OC)cc3)cs2)cc1 [6i, (E)-4-(4-Methoxyphenyl)-2-(4-methoxystyryl)thiazole] | did not enhance the genotoxic properties | 0.017 | 4.18 | no cytotoxic effect | 0.0719 (≈ 0.222 µM) | 30 | over 80% |
